# Hits are enriched below; roughly 3.6% of the tested compounds scored in any of these assays.
# RAM inhibit = yeast RAM network inhibition | inhibition, % at 50 µM | S. cerevisiae dse1pr::URA3 reporter, 5-FOA growth OD615, 2 d; analog-sensitive cbk1-as2 kinase mutant strain | 190,000 tested, 1.8% active | AID 868;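 active = inhibition above a set limit, 3 SD over mean compound inhibition, cut at about 8.4% in these data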;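 also: inhibition rescues growth on 5-FOA so higher OD means more RAM inhibition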
# Measles CPE = protection of cells from measles virus; 140,000 tested, 1.5% active; AID 841; Measles virus-infected cells, CPE protection, absorbance; protection (pct of control), % at 4 µM; in the data active = protection mostly above about 24%, no sharp cut-off; inactive = mostly below about 26%
# Yeast growth inh = reduces growth of yeast BB579 in restrictive medium; S. cerevisiae BB579 growth, OD615, 48 h; inhibition, % at 10 µM; 140,000 tested, 0.51% active; AID 804;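 active = inhibition above a set limit, 3 SD over the mean compound inhibition, cut at about 44% in these data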
#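 Detection: OD615 turbidity measurement; Material: Saccharomyces cerevisiae DeaD strain BB579, replicative lifespan model yeast; Timing: 48 h exposure, 30 °C; Doses: single 10 µM dose; Medium: CSMM-D restrictive synthetic medium containing dextrose (glucose); Controls: amphotericin B at 10 µg/mL as positive control.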
# Yeast life ext = yeast lifespan extension; S. cerevisiae growth with nicotinamide, OD615; deaD strain in restrictive glucose medium; 130,000 tested, 0.68% active; AID 775; inhibition of the nicotinamide effect, % at 10 µM;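 active = inhibition above a set limit, placed 3 SD over the median of all compounds, cut at about 26% in these data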
#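 assay system = DeaD-strain S. cerevisiae | measured by = absorbance at 615 nm | probe or stimulus = nicotinamide 1.5 mM | buffer or medium = CSMM-D glucose medium, restrictive | times = 48 h at 30 °C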
# Hits are given with their value; 0 = inactive; - = not tested or not shown.
SMILES,RAM inhibit,Measles CPE,Yeast growth inh,Yeast life ext
O=[N+]([O-])c1ccc(-c2csc(N3CCc4ccccc4C3)n2)cc1,0,0,0,0
Cc1onc(-c2ccccc2)c1C(=O)Nc1ccc(S(=O)(=O)NC(C)(C)C)cc1,0,-,-,-
CCOC(=O)C1(CCCc2ccccc2)CCN(C(=O)C2CCCN(C(N)=O)C2)CC1 (configuration not stated),0,-,-,-
COCCCn1c(-c2ccco2)nc2ccccc2c1=O,0,28.7,0,0
Cc1ccc(C(=O)c2sc(Nc3ccccc3)c(C#N)c2N)cc1,0,0,0,0
CCOC(=O)N1CCN(c2cc(NCCO)c([N+](=O)[O-])c3nonc23)CC1,0,-,-,-
CS(=O)(=O)c1nc(-c2ccccc2)cc(C(F)(F)F)n1,0,0,0,75.3
COc1ccccc1N1C(=O)c2cccc3c(C(=O)O)ccc(c23)C1=O,0,0,0,0
CCOc1cc(C)c(C(C)C)cc1S(=O)(=O)NCc1ccccn1,0,0,0,58.9
O=C1C2CCCN2C(c2cccs2)N1c1ccc(Cl)cc1 (configuration not stated),0,25.2,0,0
COc1cccc(OCc2nc3ccccc3c(=O)n2N)c1,0,0,0,0
COc1ccc(CN(C(=O)CSc2nnc(-c3ccccc3C)o2)c2ccc(F)cc2)cc1,11,0,0,-
CCOc1ccccc1C(=O)N(C)Cc1cc2ccccc2[nH]c1=O,0,0,0,0
COc1ccc(C2(C(=O)O)CCCC2)cc1,0,0,0,34.7
CC1(C)CN(c2cccc(Br)c2)C1=O,0,-,-,-
O=C(CCC(=O)Nc1nnc(C2CCCCC2)s1)NCC1CCCO1 (configuration not stated),0,65,0,0
CC(C)(C)C1=NN(C(=O)c2ccccc2)C(O)(C(C)(C)C)C1 (configuration not stated),10,0,0,0
COc1c(Cl)cc(Cl)cc1CNc1ccc(S(N)(=O)=O)cc1,0,-,-,-
CC[n+]1c(/C=C2\C=C(C)CC(C)C2)sc2ccccc21 (configuration not stated),0,0,0,26.8
N#C/C(=C\c1cccs1)C(=O)NCC1CCCO1 (configuration not stated),0,0,0,0
COc1ccc(OCCNS(=O)(=O)c2ccc3oc4ccccc4c3c2)cc1,0,0,0,0
CCc1ccc(OCC(=O)O/N=C(\N)Cc2ccc([N+](=O)[O-])cc2)cc1,0,0,0,0
O=C(O)c1c[nH]c(=S)n1-c1ccc(F)cc1,0,0,0,102.9
CCOC(=O)c1c(NC(=O)CSc2ncnc3ccccc23)sc(C)c1C,8.9,0,0,0
Cn1c(Cl)c(/C=N/OC(=O)C2CC2)c2ccccc21,0,-,-,-
SMILES,RAM inhibit,Measles CPE,Yeast growth inh,Yeast life ext
CC(Nc1ccc(Br)cn1)c1cc(Cl)ccc1O (configuration not stated),0,0,60,0
O=c1c(-c2nc3ccccc3s2)cccn1Cc1ccc(Cl)cc1,0,0,0,0
CC(c1ccco1)N(C(=O)c1ccccc1NS(=O)(=O)c1cc([N+](=O)[O-])ccc1Cl)c1ccccn1 (configuration not stated),0,0,0,59
Cn1c(=O)n(C)c2cc([N+](=O)[O-])c(N3CCN(S(=O)(=O)c4ccc5ccccc5c4)CC3)cc21,0,33,0,0
N#C/C(=C1\CCCN1)c1ccc2ccccc2n1,0,18,0,0
COc1cc(C(=O)NCC(=O)N/N=C/c2ccc(OC(=O)c3ccco3)cc2)cc(OC)c1OC,0,-,-,-
CC(=O)NC(CCS(C)(=O)=O)C(=O)Nc1ccc(C)c(F)c1 (configuration not stated),0,57.0,0,0
CCOC(=O)c1cc(NC(=O)c2ccccc2)c(=O)oc1-c1ccccc1,9.5,0,0,0
COc1ccc2c(=O)c3c(=O)n(Cc4ccco4)c(-c4ccco4)nc3oc2c1,0,0,0,74.5
CNc1ccc(Br)cc(C(=O)/C=C/c2ccc(OC)cc2)c1=O,0,0,0,0
O=c1c2ccccc2nc(-c2ccco2)n1Cc1ccccc1,0,0,0,0
O=C(Nc1cccc(C(F)(F)F)c1)N1CCC(c2nc(-c3ccc(F)cc3)no2)CC1,10,0,0,0
C=CCn1c(=O)c(C(=O)Nc2ccccc2S(N)(=O)=O)c(O)c2ccccc21,0,-,-,-
COc1ccccc1-c1nc(C#N)c(N2CCc3ccccc3C2)o1,10,0,0,0
COc1ccc(N(C)C(=S)Oc2ccc(C(=O)Nc3ccccc3)cc2)cc1,0,0,0,0
CCCn1nnnc1-c1cccc(Cl)c1,0,60.7,0,0
O=C(O)Cc1ccc2sc(-c3ccccc3)nc2c1,0,0,49,0
Nc1ncncc1-c1ccc([N+](=O)[O-])cc1,0,0,0,0
COc1ccc(N2CCN(c3oc(Cc4ccccc4)nc3C#N)CC2)cc1,10.6,0,0,0
Cc1ccc(C)c(Cn2c(C)nc3c(sc(=S)n3-c3ccccc3)c2=O)c1,0,-,-,-
CN1CCCCC1=NCCCn1cnc2c1c(=O)n(C)c(=O)n2C,0,19,0,0
COC(=O)c1ccc(/C=C/C(=O)c2cccc(OC)c2)cc1,0,0,0,0
CCOc1cccc(-c2nnc(SCC(=O)Nc3cc(OC)cc(OC)c3)n2N)c1,0,0,0,0
CC(C)CNC(=O)c1oc2ccccc2c1COc1ccccc1,8.9,0,0,0
O=S1(=O)Nc2c(ccc3cccnc23)-c2ccccc21,0,0,99.7,0
SMILES,RAM inhibit,Measles CPE,Yeast growth inh,Yeast life ext
CC(C)CC(COCc1ccc(Cl)cc1)N1CCN(C(=O)c2ccc(Cl)cc2Cl)CCC1=O (configuration not stated),9.4,0,0,0
Cc1ccc(N2CC(C(=O)N/N=C/c3cccc([N+](=O)[O-])c3)CC2=O)cc1 (configuration not stated),0,0,0,0
COc1ccc(C(=O)CSc2ncn[nH]2)cc1OC,0,48,0,0
CCOC(=O)Cc1cnc(NC(=O)Cn2nnc(-c3ccc(OCC)cc3)n2)s1,0,0,0,0
CC1CCCN(c2nc3ccccc3nc2C(C#N)C(=O)OC2CCCCC2)C1 (configuration not stated),0,0,0,64.3
COCCNC(=O)/C(=C/c1ccccc1Cl)c1ccccc1,0,0,0,0
Oc1ccccc1C1CC(c2cccs2)=NC(c2cccc(Br)c2)N1 (configuration not stated),0,-,-,-
CCC1C(c2ccccc2)N(C)C(c2ccccc2)CC1(O)c1ccccc1 (configuration not stated),0,-,-,-
C#CC[N+](C)(C)CCCCCCCCCCCC,0,0,0,0
COC(=O)CCC/C=C1/SCC(NC(=O)c2ccccc2)/C1=N/O (configuration not stated),0,-,-,-
COc1ccc(C2CC(c3cccs3)=NN2c2ccc(C=O)cc2)cc1 (configuration not stated),0,0,0,0
COC(=O)c1sc2ncccc2c1OCc1cccc(Cl)c1,9.6,0,0,0
CC(=O)N1c2ccccc2NC2=C(C(=O)CC(C)(C)C2)C1c1cccn1C (configuration not stated),0,-,-,-
COc1cccc(C2CC(c3ccc(NS(C)(=O)=O)cc3)=NN2C(=O)c2ccccc2)c1OC (configuration not stated),0,-,-,-
COc1ccc(-c2nnc3sc(CCN4C(=O)c5ccccc5C4=O)nn23)cc1,9.4,0,0,0
N#Cc1cc(-c2ccccc2)cnc1Sc1ccccc1,9.2,0,0,0
CCOc1ccc2nc(NCCNC(=O)Nc3ccccc3)c(C#N)cc2c1,0,0,0,104

# Screening results as filed in PubChem.
